This note sets out measurements from ChEMBL document CHEMBL4480439, “Fuscasins A-D, Cycloheptapeptides from the Marine Sponge Phakellia fusca” (J Nat Prod, 2019).

Calls of active or inactive are those of the source. The calls are words filed in the database; no cut-off is given here. Residues, ends and D or L forms follow the SMILES beside them.

Broadly, the IC50 is the concentration that gives 50% inhibition.

Data set [1] concerns HepG2. Put plainly: Cytotoxicity against human HepG2 cells assessed as reduction in cell viability up to 20 uM after 72 hrs by CCK8 assay. The format is functional, cell-based. An outline of the steps:
(§1)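 Cells grown at 37 °C in DMEM with 10% FBS and antibiotics, seeded at 3 × 10³ cells/well, and exposed to compound for 72 h. CCK-8 reagent was then added for 1 h at 37 °C in 5% CO₂, and OD was read at 450 nm. IC50 was obtained by fitting a log(inhibitor)-response model.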
Background: Tetrazolium assays rely on reduction of a dye to a coloured formazan, in cell work by metabolically active cells.

The subject of data set [2] is HeLa. Put plainly: Cytotoxicity against human HeLa cells assessed as reduction in cell viability up to 20 uM after 72 hrs by CCK8 assay. The format is functional, cell-based. An outline of the steps: as §1
The subject of data set [3] is NCI-H460. Put plainly: Cytotoxicity against human NCI-H460 cells assessed as reduction in cell viability up to 20 uM after 72 hrs by CCK8 assay. The format is functional, cell-based. An outline of the steps: (§2)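 Cells maintained in RPMI 1640 with 10% FBS and antibiotics, plated at 3 × 10³ cells/well, and treated for 72 h. After 1 h incubation with CCK-8 at 37 °C in 5% CO₂, absorbance was recorded at 450 nm. IC50 came from a log(inhibitor)-response curve fit.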

Data set [4] concerns HepG2. Put plainly: Cytotoxicity against human HepG2 cells assessed as reduction in cell viability after 72 hrs by CCK8 assay. Type of data set: functional, cell-based. Conditions: HepG2, 72 h. An outline of the steps: as §1
Data set [5] relates to H9c2. Put plainly: Cytotoxicity against rat H9c2 cells assessed as reduction in cell viability up to 100 uM after 72 hrs by CCK8 assay. Type of data set: cell-based. The conditions noted are these: h9c2, 72 h. An outline of the steps: as §1
The test system of data set [6] is PC-9. Put plainly: Cytotoxicity against human PC9 cells assessed as reduction in cell viability up to 20 uM after 72 hrs by CCK8 assay. The format is functional, cell-based. An outline of the steps: as §2
Data set [7] relates to MCF7. Put plainly: Cytotoxicity against human MCF7 cells assessed as reduction in cell viability up to 20 uM after 72 hrs by CCK8 assay. Type of data set: functional, cell-based. An outline of the steps: as §1
In data set [8] the test system is SW480. Put plainly: Cytotoxicity against human SW480 cells assessed as reduction in cell viability up to 20 uM after 72 hrs by CCK8 assay. Type of data set: functional, cell-based. An outline of the steps:
as §2

Consider `CC(C)C[C@@H]1NC(=O)[C@H](C)NC(=O)[C@@H]2CCCN2C(=O)[C@H](C)NC(=O)[C@H](Cc2ccc(O)cc2)NC(=O)[C@@H]2CCCN2C(=O)[C@H](Cc2ccc(O)cc2)NC1=O` (cyclo(ALYPYAP)), for which the result in data set [1] was inactive.

Consider `CC(C)C[C@@H]1NC(=O)[C@H](C)NC(=O)[C@H](Cc2ccc(O)cc2)NC(=O)[C@H](CCCNC(=N)N)NC(=O)[C@H](CC(N)=O)NC(=O)[C@H](C(C)C)NC(=O)[C@@H]2CCCN2C1=O` (cyclo(ALPVNRY)), for which, in data set [1], the result was inactive.

For `CC(C)C[C@@H]1NC(=O)[C@H](C(C)C)NC(=O)[C@H](Cc2ccccc2)N2C(=O)C[C@H](NC(=O)[C@@H]3CCCN3C(=O)[C@@H]3CCCN3C(=O)[C@@H]3CCCN3C1=O)C2=O`, the result in data set [2], in data set [3], in data set [6], in data set [7] and in data set [8] was inactive. For the same compound, the IC50 in data set [4] was determined as 4.6 µM. Also, the Activity entry in data set [5] was “Non-Toxic”.

Turning to `CC(C)C[C@@H]1NC(=O)[C@H](Cc2ccc(O)cc2)NC(=O)[C@H](CC(=O)O)NC(=O)[C@@H]2CCCN2C(=O)[C@H](CC(C)C)NC(=O)[C@@H]2CCCN2C(=O)[C@H](CC(C)C)NC1=O` (cyclo(DYLLPLP)), in data set [1], the result was inactive.
